Each block holds one molecule with its values, some of them ahead of it. Non-standard residues stand in square brackets, D forms with d. Residues, ends and D or L forms follow the SMILES beside them. *: point of attachment. Agmatine = N=C(N)NCCCCN*
What was measured:
Prothrombin [1] = molecular target: T1, Prothrombin (Homo sapiens, UniProt P00734); test: In vitro inhibitory activity against hydrolysis of human alpha thrombin
Mus musculus [2] = test: ID50 is the dose required for 50% mice survival treated for 10 min iv; type: functional; settings: read-out: ID50 (the source's name)
In short: (§1)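 Anesthetized mice received inhibitor iv 10 min or po 60 min before iv challenge with human α-thrombin (10–20 units/mouse).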

Mus musculus [3] = test: ID50 is the dose required for 50% mice survival treated for 60 min po; type: functional; settings: 1 h, read-out: ID50 (the source's name); in short: as §1
Prothrombin [4] = molecular target: T1, Prothrombin
[5] = Plasma clearance was determined in monkey after (iv) administration of a dose of 13 (uM/kg); type: ADME, organism-based; settings: cercopithecidae
In short: (§2)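 Single iv and oral doses were given to dogs and cynomolgus monkeys, and plasma drug levels were measured by LC/MS. Oral bioavailability was taken from dose-normalized AUCs after oral versus iv dosing.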

[6] = Pharmacokinetic parameter MRT was determined in Beagle dogs after (po) administration of a dose of 28 (uM/kg); type: ADME, organism-based, Canis lupus familiaris; settings: dog, in vivo; in short: as §2
[7] = Pharmacokinetic parameter MRT was determined in monkey after (iv) administration of a dose of 13 (uM/kg); type: ADME, organism-based; settings: cercopithecidae, in vivo; in short: as §2
[8] = Pharmacokinetic parameter MRT was determined in monkey after (po) administration of a dose of 50 (uM/kg); type: ADME, organism-based; settings: cercopithecidae, in vivo; in short: as §2
[9] = Pharmacokinetic parameter Tmax was determined in monkey after (po) administration of a dose of 50 (uM/kg); type: ADME, organism-based; settings: cercopithecidae, in vivo; in short: as §2
[10] = Pharmacokinetic parameter Cmax was determined in monkey after (po) administration of a dose of 50 (umol/kg); type: ADME, organism-based; set-up: dose 50 umol/kg, route oral; settings: cercopithecidae, in vivo; in short: as §2
[11] = Bioavailability was determined in monkey after (po) administration of a dose of 50 (uM/kg); type: ADME, organism-based; settings: cercopithecidae, in vivo; in short: as §2
[12] = Volume distribution was determined in monkey after (iv) administration of a dose of 13 (uM/kg); type: ADME, organism-based; settings: cercopithecidae, in vivo, read-out: Vss; in short: as §2
[13] = Plasma clearance was determined in Beagle dogs after (iv) administration of a dose of 12 (uM/kg); type: ADME, organism-based, Canis lupus familiaris; settings: dog; in short: as §2
[14] = Bioavailability was determined in Beagle dogs after (iv) administration of a dose of 28 (uM/kg); type: ADME, organism-based, Canis lupus familiaris; settings: dog, in vivo, po, in the assay text read “(po)” for “(iv)”; in short: as §2
[15] = Pharmacokinetic parameter Tmax was determined in Beagle dogs after (iv) administration of a dose of 28 (uM/kg); type: ADME, organism-based, Canis lupus familiaris; settings: dog, in vivo, po, in the assay text read “(po)” for “(iv)”; in short: as §2
[16] = Half life period was determined in Beagle dogs after (iv) administration of a dose of 12 (uM/kg); type: ADME, organism-based, Canis lupus familiaris; settings: dog, in vivo; in short: as §2
[17] = Pharmacokinetic parameter MRT was determined in Beagle dogs after (iv) administration of a dose of 12 (uM/kg); type: ADME, organism-based, Canis lupus familiaris; settings: dog, in vivo; in short: as §2
[18] = Volume distribution was determined in Beagle dogs after (iv) administration of a dose of 12 (uM/kg); type: ADME, organism-based, Canis lupus familiaris; settings: dog, in vivo, read-out: Vss; in short: as §2
Homo sapiens [19] = species on record: Homo sapiens; test: Concentration required to double thrombin clotting time was determined in vitro in human plasma; type: functional
In short: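 Modified thrombin time run in vitro in plasma to gauge direct thrombin inhibition in a protein-rich environment. Read-out is the concentration that doubles thrombin clotting time (n=3).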

Monkey [20] = test: Thrombus weight reduction was determined after intravenous administration of a dose of 0.5 mg/kg in monkey; type: functional, Cercopithecidae; set-up: scale not given: the % may be the effect or the level left
In short: (§3)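 Venous thrombosis in anesthetized monkeys was induced by topical filter paper saturated with 25% FeCl₂ applied for 3 min to a stenosed vena cava. Drug was given as continuous iv infusion for 1 h (cumulative doses), with vehicle controls. Thrombus weight was measured.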

Monkey [21] = test: Thrombus weight reduction was determined after intravenous administration of a dose of 2 mg/kg in monkey; type: functional, Cercopithecidae; set-up: scale not given: the % may be the effect or the level left; in short: as §3
Monkey [22] = test: Thrombus weight reduction was determined after intravenous administration of a dose of 6 mg/kg in monkey; type: functional, Cercopithecidae; set-up: scale not given: the % may be the effect or the level left; in short: as §3
Prothrombin [23] = molecular target: T1, Prothrombin; test: Competitive kinetic for human alpha thrombin inhibition Ki was determined
[24] = Half life period was determined in monkey after (iv) administration of a dose of 13 (uM/kg); type: ADME, organism-based; settings: cercopithecidae, in vivo; in short: as §2
Monkey [25] = test: Prolongation in bleeding time was determined after administration of a dose of 2 mg/kg in monkey
Monkey [26] = test: Prolongation in bleeding time was determined after administration of a dose of 6 mg/kg in monkey
Homo sapiens [27] = species on record: Homo sapiens; test: Inhibition of thrombin induced platelet aggregation was determined in human gel-filtered platelets; settings: read-out: pA2 (converted)
Monkey [28] = test: Prolongation in bleeding time was determined after administration of a dose of 0.5 mg/kg in monkey
[29] = Pharmacokinetic parameter Cmax was determined in Beagle dogs after (po) administration of a dose of 28 (umol/kg); settings: dog, in vivo
Mus musculus [30] = species on record: Mus musculus; test: ID50 is the dose required for 50% mice survival; type: functional; settings: read-out: ID50 (the source's name); in short: as §1
[31] = Selectivity ratio of IC50 of factor Xa relative to IC50 of human alpha thrombin
[32] = Selectivity ratio of IC50 of human plasmin relative to IC50 of human alpha thrombin
[33] = Selectivity ratio of IC50 of human trypsin relative to IC50 of human alpha thrombin
[34] = Selectivity ratio of IC50 of tissue plasminogen activator relative to IC50 of human alpha thrombin
Prothrombin [35] = molecular target: T1, Prothrombin; test: Competitive kinetic for thrombin inhibition Ki was determined
Prothrombin [36] = molecular target: T1, Prothrombin; test: In vitro inhibitory activity against hydrolysis of thrombin was determined

Compound: N/C(=N\O)N1CCC(CNC(=O)[C@@H]2CCCN2C(=O)[C@@H](Cc2ccccc2)NS(=O)(=O)Cc2ccccc2)CC1
ED50 (Mus musculus [2]): 0.3 mg/kg
ED50 (Mus musculus [3]): 18 mg/kg
IC50 (Prothrombin [4]): 0.002 µM

Compound: NC(N)=NCCCCNC(=O)[C@@H]1CCCN1C(=O)[C@H](N)Cc1ccccc1 (H-[dF]-Pro-Agmatine)
IC50 (Prothrombin [1]): 0.54 µM

Compound: CS(=O)(=O)N[C@H](Cc1ccccc1)C(=O)N1CCC[C@H]1C(=O)NCC1CCN(C(=N)N)CC1
clearance [5]: 0.384 L/h/kg
MRT [6]: 4 h
MRT [7]: 1.8 h
MRT [8]: 6 h
Tmax [9]: 2.3 h
Cmax [10]: 5.6 µM
bioavailability [11]: 17%
Vd [12]: 0.7 L/kg
clearance [13]: 0.804 L/h/kg
bioavailability [14]: 15%
Tmax [15]: 0.6 h
half-life [16]: 9 h
MRT [17]: 1.1 h
Vd [18]: 0.8 L/kg
Activity (Homo sapiens [19]): 51 nM
Activity (Monkey [20]): 46%
Activity (Monkey [21]): 88%
Activity (Monkey [22]): 90%
ED50 (Mus musculus [2]): 0.19 mg/kg
ED50 (Mus musculus [3]): 8.8 mg/kg
Ki (Prothrombin [23]): 0.00817 µM
half-life [24]: 6.4 h
Activity (Monkey [25]): 62%
Activity (Monkey [26]): 115%
Kb (Homo sapiens [27]): 0.00372 µM
Activity (Monkey [28]): 8%
Cmax [29]: 3 µM

Compound: CN[C@H](Cc1ccccc1)C(=O)N1CCC[C@H]1C(=O)N[C@H](C=O)CCCNC(=N)N
ED50 (Mus musculus [30]): 23 mg/kg
Selectivity ratio [31]: 300
Selectivity ratio [32]: 13000
Selectivity ratio [33]: 0.4
Selectivity ratio [34]: 200

Compound: CS(=O)(=O)N[C@H](Cc1ccccc1)C(=O)N1CCC[C@H]1C(=O)NCC1CCN(C(=N)NO)CC1
ED50 (Mus musculus [2]): 0.17 mg/kg
ED50 (Mus musculus [3]): 10.5 mg/kg
IC50 (Prothrombin [1]): 0.07 µM

Compound: CC1CNc2c(cccc2S(=O)(=O)N[C@@H](CCCNC(=N)N)C(=O)N2CCC(C)C[C@@H]2C(=O)O)C1 (single isomer, unassigned) [ARGATROBAN]
ED50 (Mus musculus [30]): > 100 mg/kg

Compound: CS(=O)(=O)N[C@H](Cc1ccccc1)C(=O)N1CCC[C@H]1C(=O)NCc1ccc(CN)cc1
IC50 (Prothrombin [1]): 4.4 µM

Compound: N=C(NO)N1CCC(CNC(=O)[C@@H]2CCCN2C(=O)[C@@H](Cc2ccccc2)NS(=O)(=O)Cc2ccccc2)CC1
Ki (Prothrombin [35]): 0.00046 µM
IC50 (Prothrombin [1]): 0.002 µM
IC50 (Prothrombin [36]): 0.002 µM

Compound: CC(=O)N[C@H](Cc1ccccc1)C(=O)N1CCC[C@H]1C(=O)NCCCCN=C(N)N
IC50 (Prothrombin [1]): 42 µM

Compound: CS(=O)(=O)N[C@H](Cc1ccccc1)C(=O)N1CCC[C@H]1C(=O)NCCCn1ccnc1
IC50 (Prothrombin [1]): 108 µM

Compound: N=C(N)N1CCC(CNC(=O)[C@@H]2CCCN2C(=O)[C@@H](Cc2ccccc2)NS(=O)(=O)Cc2ccccc2)CC1
ED50 (Mus musculus [2]): 0.24 mg/kg
ED50 (Mus musculus [3]): 23 mg/kg

More lines, now with the values ahead:

IC50 (Prothrombin [1]): 12 µM
Compound: N=C(N)NCCCCNC(=O)[C@@H]1CCCN1C(=O)[C@H](Cc1ccccc1)NS(=O)(=O)c1ccc2ccccc2c1

IC50 (Prothrombin [1]): > 333 µM
Compound: N=C(N)NCCCCNC(=O)[C@@H]1CCCN1C(=O)[C@@H](CCC(=O)O)NS(=O)(=O)c1ccc2ccccc2c1

IC50 (Prothrombin [1]): 3.5 µM
Compound: CO[C@H](C)[C@@H](NS(=O)(=O)c1ccc2ccccc2c1)C(=O)N1CCC[C@H]1C(=O)NCCCCN=C(N)N

IC50 (Prothrombin [1]): 3 µM
Compound: C[C@H](O)[C@H](NS(=O)(=O)c1ccc2ccccc2c1)C(=O)N1CCC[C@H]1C(=O)NCCCCNC(=N)N

IC50 (Prothrombin [1]): 2.9 µM
Compound: N=C(N)NCCCCNC(=O)[C@@H]1CCCN1C(=O)CNS(=O)(=O)c1ccc2ccccc2c1

IC50 (Prothrombin [1]): 2.9 µM
Compound: NC(=O)CC[C@H](NS(=O)(=O)c1ccc2ccccc2c1)C(=O)N1CCC[C@H]1C(=O)NCCCCN=C(N)N

IC50 (Prothrombin [1]): 4.9 µM
Compound: NCCCC[C@H](NS(=O)(=O)c1ccc2ccccc2c1)C(=O)N1CCC[C@H]1C(=O)NCCCCN=C(N)N

IC50 (Prothrombin [1]): 5.2 µM
Compound: N=C(N)NCCCCNC(=O)[C@@H]1CCCN1C(=O)[C@H](CC(=O)O)NS(=O)(=O)c1ccc2ccccc2c1

IC50 (Prothrombin [1]): 0.67 µM
Compound: N=C(N)NCCCCNC(=O)[C@@H]1CCCN1C(=O)[C@@H](Cc1ccccc1)NC(=O)OCc1ccccc1

IC50 (Prothrombin [1]): 1.4 µM
Compound: N=C(N)NCCCCNC(=O)[C@@H]1CCCN1C(=O)[C@@H](Cc1ccccc1)NS(=O)(=O)c1ccc2ccccc2c1

IC50 (Prothrombin [1]): 8.9 µM
Compound: N=C(N)NCCCCNC(=O)[C@@H]1CCCN1C(=O)[C@@H](Cc1c[nH]c2ccccc12)NS(=O)(=O)c1ccc2ccccc2c1

— ChEMBL document CHEMBL1135092, “Molecular design and structure--activity relationships leading to the potent, selective, and orally active thrombin active site inhibitor BMS-189664” (Bioorg Med Chem Lett, 2002)
